Source: ChEMBL document CHEMBL1123036, “Synthesis and antiallergic activities of 1,3-oxazolo[4,5-h]quinolines” (J Med Chem, 1985)
pIC50: −log10 of the molar value.

Key:
Rattus norvegicus [1] = experiment: Ability to inhibit passive cutaneous anaphylaxis in rat, when compound was injected intraperitoneally; format: functional; details: ip
Procedure, shortened: (§1)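 Rat passive cutaneous anaphylaxis: the read-out was inhibition of IgE-mediated cutaneous wheal formation after antigen challenge. Compounds were given by the route and dose stated on the line.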

Rattus norvegicus [2] = species on record: Rattus norvegicus; experiment: Ability to inhibit passive cutaneous anaphylaxis in rat, when compound was injected perorally; format: functional; procedure, shortened: as §1
Rattus norvegicus [3] = species on record: Rattus norvegicus; experiment: In vitro ability to inhibit antigen-induced release of histamine (AIR) from rat peritoneal mast cells.; format: functional
Procedure, shortened: (§2)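 Rat peritoneal cells were collected by lavage and contained 5–10% mast cells. Histamine was measured by a radioenzymatic method instead of fluorometry, because some test agents fluoresce. Samples were incubated with [¹⁴C]methyl-S-adenosylmethionine and histamine-N-methyltransferase prepared from rat kidneys.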

Rattus norvegicus [4] = species on record: Rattus norvegicus; experiment: (§3) In vitro ability to inhibit antigen-induced release of histamine (AIR) from rat peritoneal mast cells; format: functional, cell-based
Procedure, shortened: (§4)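 Peritoneal cells collected from rats by lavage, containing 5–10% mast cells. Antigen-induced histamine release was quantified radioenzymatically rather than fluorometrically: samples were incubated with [¹⁴C]methyl-S-adenosylmethionine and histamine-N-methyltransferase prepared from rat kidneys.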

Rattus norvegicus [5] = experiment: Percentage inhibition against passive cutaneous anaphylaxis after injecting 10 mg/kg perorally in rat; format: functional; details: route oral; procedure, shortened: as §1
Rattus norvegicus [6] = species on record: Rattus norvegicus; experiment: Ability to inhibit anaphylactically induced release of histamine (AIR) from rat peritoneal mast cells; format: functional, cell-based; procedure, shortened: as §4
Rattus norvegicus [7] = experiment: Percentage inhibition against passive cutaneous anaphylaxis after injecting 10 mg/kg intraperitoneally in rat; format: functional; details: route intraperitoneal; for inhibition in vivo at 10 mg/kg: Rattus norvegicus, ip; procedure, shortened: as §1
Rattus norvegicus [8] = experiment: Percentage inhibition against passive cutaneous anaphylaxis after injecting 25 mg/kg perorally in rat; format: functional; details: route oral; procedure, shortened: as §1
Rattus norvegicus [9] = experiment: Percentage inhibition of 30 mg/kg compound against antigen-induced release of histamine (AIR) from rat mast cells; format: functional
Rattus norvegicus [10] = species on record: Rattus norvegicus; experiment: as §3; format: functional; procedure, shortened: as §4
Rattus norvegicus [11] = species on record: Rattus norvegicus; experiment: Percentage inhibition against passive cutaneous anaphylaxis in rat, when injected perorally; format: functional
Procedure, shortened: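 Rat passive cutaneous anaphylaxis, an IgE-mediated cutaneous wheal formation model; compounds given orally before antigen challenge; read-out is percent inhibition of wheal formation.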

Rattus norvegicus [12] = species on record: Rattus norvegicus; experiment: Ability to inhibit passive cutaneous anaphylaxis in rat, when compound was injected perorally.; format: functional; procedure, shortened: as §1
Rattus norvegicus [13] = experiment: Percentage inhibition against passive cutaneous anaphylaxis after injecting 125 mg/kg perorally in rat; format: functional; details: route oral; procedure, shortened: as §1
Rattus norvegicus [14] = species on record: Rattus norvegicus; experiment: In vitro ability to inhibit antigen-induced release of histamine (AIR) from rat mast cells; format: functional, cell-based; procedure, shortened: as §2
Rattus norvegicus [15] = experiment: Ability to inhibit passive cutaneous anaphylaxis in rat, when compound was injected intraperitoneally.; format: functional; details: ip; procedure, shortened: as §1
Rattus norvegicus [16] = experiment: Percentage inhibition against passive cutaneous anaphylaxis in rat, when injected intraperitoneally; format: functional; procedure, shortened: as §1
Rattus norvegicus [17] = species on record: Rattus norvegicus; experiment: In vitro ability to inhibit antigen-induced release of histamine (AIR) from rat peritoneal mast cells; the compound was tested at a concentration of 50 uM.; format: functional, cell-based
Rattus norvegicus [18] = species on record: Rattus norvegicus; experiment: In vitro ability to inhibit antigen-induced release of histamine (AIR) from rat mast cells; histamine release was assayed by a radioenzymatic method; format: functional, cell-based; procedure, shortened: as §2
Rattus norvegicus [19] = experiment: Ability to inhibit passive cutaneous anaphylaxis in rat, when […] injected perorally; format: functional; details: route oral; procedure, shortened: as §1

Compound: CC(=O)n1c(=O)oc2c3ncccc3ccc21
- ED50 (Rattus norvegicus [1]): 10 mg/kg
- ED50 (Rattus norvegicus [2]): 4 mg/kg
- Inhibition (Rattus norvegicus [3]): <30%

Compound: Cc1nc2cc(Cl)c3cccnc3c2o1
- pIC50 (Rattus norvegicus [4]): 4.48
- inhibition in vivo at 10 mg/kg (Rattus norvegicus [5]): 15%

Compound: COc1ccccc1NC(=O)Oc1cccc2cccnc12
- pIC50 (Rattus norvegicus [6]): 5.70

Compound: O=C(O)c1nc2cc(Cl)c3cccnc3c2o1
- inhibition in vivo at 10 mg/kg (Rattus norvegicus [7]): 47%

Compound: Oc1nc2ccc3cccnc3c2o1
- inhibition in vivo at 25 mg/kg (Rattus norvegicus [8]): 0%

Compound: Clc1cc2nc(-c3ccccc3)oc2c2ncccc12
- inhibition in vivo at 10 mg/kg (Rattus norvegicus [5]): 3%
- inhibition in vivo at 30 mg/kg (Rattus norvegicus [9]): < 30%

Compound: Clc1cc2ncoc2c2ncccc12
- inhibition in vivo at 10 mg/kg (Rattus norvegicus [5]): 28%

Compound: O=C([O-])c1nc2cc(Cl)c3cccnc3c2o1.[Na+]
- pIC50 (Rattus norvegicus [4]): 6.52
- Inhibition (Rattus norvegicus [7]): 51%

Compound: COc1ccccc1C(=O)n1c(=O)oc2c3ncccc3c(Cl)cc21
- Inhibition (Rattus norvegicus [10]): 16%
- Inhibition (Rattus norvegicus [11]): 34%

Compound: CCOC(=O)n1c(=O)oc2c3ncccc3c(Cl)cc21
- Inhibition (Rattus norvegicus [11]): 43%

Compound: Cn1c(=O)oc2c3ncccc3c(Cl)cc21
- ED50 (Rattus norvegicus [12]): 102 mg/kg
- inhibition in vivo at 125 mg/kg (Rattus norvegicus [13]): 51%

Compound: O=C([O-])c1cc(=O)c2c(OCC(O)COc3cccc4oc(C(=O)[O-])cc(=O)c34)cccc2o1.[Na+].[Na+] [CROMOLYN SODIUM]
- pIC50 (Rattus norvegicus [14]): 5.52
- ED50 (Rattus norvegicus [15]): 6 mg/kg

Compound: O=C(/C=C/c1ccccc1)n1c(=O)oc2c3ncccc3c(Cl)cc21
- Inhibition (Rattus norvegicus [10]): 18%
- Inhibition (Rattus norvegicus [11]): 0%

Compound: Clc1cc2nc(C(Cl)(Cl)Cl)oc2c2ncccc12
- pIC50 (Rattus norvegicus [4]): 7.52
- Inhibition (Rattus norvegicus [16]): 28%

Compound: CCOC(=O)Cc1nc2cc(Cl)c3cccnc3c2o1
- inhibition in vivo at 10 mg/kg (Rattus norvegicus [7]): 9%

Compound: CN(C)C(=O)n1c(=O)oc2c3ncccc3c(Cl)cc21
- Inhibition (Rattus norvegicus [10]): 0%

Compound: Oc1nc2cc(Cl)c3cccnc3c2o1
- % inhibition (Rattus norvegicus [17]): 18%
- inhibition in vivo at 125 mg/kg (Rattus norvegicus [13]): 14%

Compound: CCOC(=O)c1nc2cc(Cl)c3cccnc3c2o1
- pIC50 (Rattus norvegicus [4]): 7.00
- inhibition in vivo at 10 mg/kg (Rattus norvegicus [7]): 59%

Compound: CC(=O)n1c(=O)oc2c3ncccc3c(Cl)cc21
- Inhibition (Rattus norvegicus [11]): 15%

Compound: COC(=O)c1nc2cc(Cl)c3cccnc3c2o1 [QUAZOLAST]
- pIC50 (Rattus norvegicus [18]): 6.52
- ED50 (Rattus norvegicus [19]): 0.5 mg/kg
- ED50 (Rattus norvegicus [15]): 0.1 mg/kg
- inhibition in vivo at 10 mg/kg (Rattus norvegicus [7]): 100%
